This is an account of results in ChEMBL document CHEMBL2010700, “The discovery of aminopyrazines as novel, potent Na(v)1.7 antagonists: hit-to-lead identification and SAR” (Bioorg Med Chem Lett, 2012).

Series [1] in a line: Oral bioavailability in Sprague-Dawley rat at 2 mg/kg. In kind it is ADME, organism-based. To be noted: in vivo. The procedure, abridged:
(§1)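 Male Sprague-Dawley rats given 2.0 mpk orally in 10 mL/kg of 30% hydroxypropyl-β-cyclodextrin adjusted to pH 2.2 with methanesulfonic acid.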

Series [2] is described as follows: Solubility of the compound in phosphate buffered saline at pH 7.4. Format: physicochemical.
Series [3] in a line: Volume of distribution at steady state in Sprague-Dawley rat at 0.5 mg/kg, iv. Format: ADME, organism-based. More on the design: dose 0.5 mg/kg, route intravenous. To be noted: in vivo, read-out: Vdss.
The nature of series [4]: AUC (infinity) in Sprague-Dawley rat at 2 mg/kg, po. In kind it is ADME, organism-based. More on the design: dose 2 mg/kg, route oral, time infinity. To be noted: plasma. The method in brief: as §1
Series [5] is described as follows: Solubility of the compound in 0.01 N HCl. Format: physicochemical.
A short description of series [6]: Cmax in Sprague-Dawley rat at 2 mg/kg, po. Format: ADME, organism-based. Details: dose 2 mg/kg, route oral; call rule not given here. To be noted: in vivo. The method in brief:
as §1

Series [7] in a line: Solubility of the compound in simulated intestinal fluid. In kind it is physicochemical.
For another series, the system named is Plasma. The experiment in a line: Drug metabolism in rat plasma assessed as formation of mono-oxidized product at 10 uM after 3 hrs. In kind it is ADME, cell-free.

≈ marks a conversion by molar mass, not a printed value.

For `Nc1cncc(Nc2ccc(Oc3ccc(OC(F)(F)F)cc3)cc2)n1`, in series [1], the bioavailability was 13%. In addition, the solubility was 1 µg/mL (≈ 2.76 µM) in series [2], 7 µg/mL (≈ 19.3 µM) in series [5] and 109 µg/mL (≈ 301 µM) in series [7]. In series [3], the Vd amounted to 2.1 L/kg. Besides, the AUC(0-inf) in series [4] stood at 0.76 µM·h. In series [6], this compound came in with a Cmax of 220 nM.

`Nc1ncnc(Nc2ccc(Oc3ccc(Cl)cc3)cc2)n1`: the solubility was 1 µg/mL (≈ 3.19 µM) in series [2], 6 µg/mL (≈ 19.1 µM) in series [5] and 7 µg/mL (≈ 22.3 µM) in series [7]. Besides, in the series with Plasma, the Drug metabolism entry is “Active”.

One may read the bioavailability as the share of a dose that reaches the circulation, judged against a reference dose that is usually intravenous. In general, solubility refers to the concentration that dissolves in the medium under given conditions. A high value points to much dissolved substance. A word on the AUC(0-inf): it is total exposure, with the tail of the curve extrapolated. Read a low AUC(0-inf) as less exposure. What is called Cmax is the peak of the concentration-time curve.
